Test results from ChEMBL document CHEMBL4513216, “Probing the Open Global Health Chemical Diversity Library for Multistage-Active Starting Points for Next-Generation Antimalarials” (ACS Infect Dis, 2020).

Assay: Toxicity liver stage against HepG2, at 10uM
Type: cell-based
Design: test concentration 10 uM, cell line HepG2-A16-CD81EGFP
Details: human, HepG2-A16-CD81EGFP cells; read-out: INHIBITION
Procedure, shortened: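 Uninfected HepG2-A16-CD81EGFP cells, 3 × 10^3 per well, 1536-well, plated on prespotted compound at 10 μM final, parasite-free screening media added to match infected plates; puromycin 10 μM positive, DMSO 0.5% negative; run in parallel with 48 h PbLuc assay at 37 °C, 5% CO2; viability by CellTiter-Glo luminescence, normalized to controls.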

SMILES | cytotoxicity at 10 µM [%]
CN(CCO)C(=O)c1coc(CN2CCN(c3ccccc3F)CC2)n1 | 15.7
CCCS(=O)(=O)N1CCC2(CC1)CC(N1CCCC1)c1ccccc12 (stereo not given) | -0.664
Cn1ncc2c(N3CCC(CC(=O)N4CCCC4)CC3)ncnc21 | 4.19
Cc1csc(CN2CCC[C@]3(C[C@H](OCC4CC4)CO3)C2)n1 | -141
CC(=O)N1CCN(C[C@H]2CC[C@@H](Cc3ccc4ncccc4c3)O2)CC1 | -9.14
O=S(=O)(CCCN1CCOC(Cn2cccn2)C1)c1ccccc1 (stereo not given) | -2.54
O=C1CCC2(CCNCC2)CN1CCCOc1cccnc1 | -13.2
O=C1CCCN1Cc1nnc2n1CCN(Cc1ccoc1)CC2 | 2.72
COc1ccc(NC(C)C(=O)N2CCCC2)cn1 (stereo not given) | -4.96
O=C(C(CNCc1cccnc1)c1ccccc1)N1CCOCC1 (stereo not given) | 2.49
Cc1ccc(N(C)[C@@H]2CC[C@@H]3CN(C(=O)CC4CCOCC4)C[C@@H]32)nn1 | -1.79
O=C(c1ccoc1)N1CCCC1C1CCN(Cc2ccccc2)CC1 (stereo not given) | -10.6
OC1(CNCCSc2ccccn2)CNCCOC1 (stereo not given) | -9.41
COc1ccc(-c2cc(C3=NC(=CN4CCN(C)CC4)NO3)[nH]n2)cc1 | -17.8
CN(CC(=O)NCc1ccccn1)CC1CCCN1c1cccnn1 (stereo not given) | -5.47
CC(C)N(C)C(=O)C1CSCN1S(=O)(=O)c1cc(Cl)ccc1Cl (stereo not given) | -1.57
Cc1cc(C)cc(CN2C[C@@H]3OCCN(CC(=O)N(C)C)[C@@H]3C2)c1 | -92.9
CNS(=O)(=O)c1ccc(CNC(=O)c2cccc(C)n2)cc1 | 7.17
CCC[C@H]1CN(Cc2ccc(N(C)C)nc2)C[C@@H]1NC(=O)CCOC | 15.5
Cc1ccc(C(=O)NC(CN2CCCC2=O)c2ccccc2)cn1 (stereo not given) | -4.6
Cc1ccn2ncc(C(=O)N3CCCC(n4ccnc4C)C3)c2n1 (stereo not given) | -13.6
CCOc1ccc(-n2ccc3nc(N4CCCC4)ncc3c2=O)cc1 | -1.19

SMILES | cytotoxicity at 10 µM [%]
COc1ccc(-c2n[nH]cc2C2SCC(=O)Nc3[nH]ncc32)cc1 (stereo not given) | -1.33
O=C(C1CC1)N1Cc2[nH]nc(COCc3cccnc3)c2C1 | 0.997
CC(=O)N1CCN(C[C@H]2CC[C@@H](Cc3ccc4c(c3)OCO4)O2)CC1 | -7.9
CC(C)(O)CN1CCN(C(=O)COCC(F)(F)F)CC1 | -12.9
CN1CCC(Oc2ccc(NC(=O)c3cccc(Cl)c3)cc2)CC1 | -8.45
c1cnc(N2CCOC3(CCN(CC4CCOC4)CC3)C2)nc1 (stereo not given) | -0.777
COCC(=O)N1CCC2(C1)c1ccccc1S(=O)(=O)N2C (stereo not given) | 3.57
Cc1ccc(CS(=O)(=O)NCc2ccco2)cc1 | -2.11
Cc1nc(C(C)(C)NC(=O)Nc2cccc(C#N)c2)no1 | -7.79
COc1cccc(OCC2CCCN(C(=O)c3cc(C)n[nH]3)C2)c1 (stereo not given) | -3.42
Cc1nc2cc(-c3nccn3C)nn2c(N2CCCC(O)C2)c1C (stereo not given) | 2.92
CCn1c(C)nnc1CN(C)C1CCN(CC2CCC2)C1 (stereo not given) | -11.5
CC(=O)NCC(=O)N1Cc2nc(COCc3csc(C)n3)oc2C1 | 0.503
Cn1cc(NC(=O)CNC(=O)N2CCN(c3cccc(Cl)c3)CC2)cn1 | 2.93
O=C(c1c[nH]cn1)N1CCOCC2(C1)CN(c1ccccc1)C(=O)CO2 (stereo not given) | -7.27
CS(=O)(=O)NC1CCN(C(=O)c2cc3ccccc3s2)C1 (stereo not given) | 6.65
CC(C)Cc1nc(CNCc2cccc(N3CCCC3=O)c2)no1 | 0.753
CN(CCO)Cc1nnc(C2CCN(C(=O)CN3CCCC3)CC2)n1C | 2.1
COc1ccc(N2CCC(NCc3csc(C(C)C)n3)CC2)cc1 | -15.9
CCOC(=O)NCCC(=O)NCc1ccc(Oc2ccc(F)cc2)nc1 | -18.9
CO[C@@H]1CC[C@H]2[C@H]1OCCN2CC1CCOCC1 | -20.3
CN(C)Cc1nnn2c1CN(Cc1cccnc1)CCC2 | 5.69

SMILES | cytotoxicity at 10 µM [%]
Cc1nnc(CN(C)CC(=O)NCCc2ccc(F)cc2)n1C | 2.25
CCN(CCc1nccs1)C(=O)c1sccc1C | -0.682
CC(Cn1cccn1)NC(=O)NCc1ccccn1 (stereo not given) | 6.79
O=S(=O)(Cc1ccccc1)NCc1ccco1 | 0.0906
Cc1cc(NC(=O)N(Cc2ccc(C#N)cc2)C(C)C)no1 | -17
CC(C)(C)C(O)CN1CCN(C(=O)c2cccc3ncccc23)CC1 (stereo not given) | 4.67
O=C(CCN1CCOC(CNc2cccnn2)C1)NC1CCCCC1 (stereo not given) | 3.09
CCS(=O)(=O)N1C[C@H](c2nc(C)no2)C[C@H]2OCC[C@H]21 | -119
O=c1[nH]ncc(NCCOc2cccc(Br)c2)c1Cl | 41.8
CC(C)N(C)Cc1cnc2n1CCN(C(=O)NC1CCCC1)C2 | 4.14
COCCO[C@H]1CCN(Cc2cnn(C)c2)[C@H]1Cc1cccnc1 | 0.793
CN1[C@@H](c2ccccc2)[C@@H](C(=O)NCC2CCOCC2)C[C@@]1(C)C(=O)O | -40.4
CCOCC(=O)NCc1cc(C2CC2)n(C2CCCC2)n1 | -0.165
Cc1ncc2c(n1)CN(Cc1nc3c(F)cccc3[nH]1)CC2 | -4.74
Cc1ccc(OCCC(=O)N2CCN(c3cnccn3)CC2)cc1C | -12.2
COCc1nccc(C2CCCN(Cc3cccc(C#N)c3)C2)n1 (stereo not given) | 18.7
Cc1nc(CC(=O)N2CCCC(n3ccnc3C(C)C)C2)cs1 (stereo not given) | -0.354
Cc1cn[nH]c1C1COCCN1S(=O)(=O)c1cn[nH]c1 (stereo not given) | -24.6
CC(CNS(N)(=O)=O)c1ccc(F)c(F)c1 (stereo not given) | -12.1
CC(=O)N1CCCCC1c1nnc2n1CCNC2 (stereo not given) | 14.7
CCn1cc(NS(=O)(=O)c2ccc(Br)s2)c(C(N)=O)n1 | 2.3
COc1cc(F)c(NC(=O)N(C)Cc2cc(C)on2)cc1F | -4.25

SMILES | cytotoxicity at 10 µM [%]
CC(C)=CCN1CCN(CCCOc2ccccc2)[C@H]2CS(=O)(=O)C[C@H]21 | -8.34
Cc1cccc(NC(=O)NC2CCC3(C2)OCCO3)c1Cl (stereo not given) | 10.6
COc1ncc(CN2CCOC(Cc3cccc4ccccc34)C2)cn1 (stereo not given) | -3.94
CN(C)CCNC(=O)c1sccc1N(C)S(=O)(=O)c1ccc(Cl)cc1 | 2.38
CN(C)Cc1cc(=O)n2c(n1)CN(C(=O)Cc1cccs1)CCC2 | -2.8
NC(=O)CN1CCC(NC(=O)COc2ccc(Cl)c(Cl)c2)CC1 | -8.7
O=C(CCC(F)(F)F)N1CCCC2(CCC(=O)N(CC3CC3)C2)C1 (stereo not given) | 7.4
Cc1ccc([C@H]2CN(CCO)C[C@@H]2NC(=O)CN2CCCCC2=O)o1 | 2.1
Cc1c(Br)cccc1C(=O)Nc1cc(C(N)=O)n(C)c1 | 0.71
CS(=O)(=O)NC1CCN(Cc2coc(-c3ccc(Cl)cc3)n2)CC1 | -41.9
O=C(C1CC1)N1CCCC1c1nnc2n1CCCCC2 (stereo not given) | -0.614
CC(c1ccc2c(c1)OCCO2)N(C)C(=O)c1ccnnc1 (stereo not given) | 0.94
Cc1cc(CN2CCCC2Cn2cccn2)no1 (stereo not given) | -4.36
CN(C)CC(=O)N1Cc2nc(C(=O)NCc3ccncc3)oc2C1 | -8.58
COC(=O)c1cccc(NCC(=O)NC(N)=O)c1 | 6.88
NC(=O)C1CCN(C(=O)c2cccc(OCc3cscn3)c2)CC1 | -15.5
Fc1ccc(-c2nnc(CN3CCCC3Cn3cccn3)o2)cc1 (stereo not given) | -5.65
CC(=O)N1CCCN(C(=O)c2cnn(-c3ccccc3Cl)c2)CC1 | -11.4
CCS(=O)(=O)N1CCC2(CCCC(=O)N2C)CC1 | 0.817
O=C(c1cn(-c2cc(N3CCSCC3)ncn2)cn1)N1CCOCC1 | 14.9
Cc1nc(C2CCCN2Cc2nnc(C3CC3)o2)no1 (stereo not given) | -5.97
Cc1nc(C2CCCN(C(=O)c3csc(C)n3)C2)no1 (stereo not given) | 7.04

SMILES | cytotoxicity at 10 µM [%]
COc1ccccc1CN1C[C@@H]2CN(Cc3cccnc3)CCO[C@@H]2C1 | 12.3
CN(CC1=CCCN(CCc2ccccn2)C1)C(=O)c1ccco1 | 1.7
CCn1c(C)cc(C(=O)N2CCCC(C(=O)c3nccn3C)C2)c1C (stereo not given) | 6.27
CC(C)c1cc(C(=O)N2CC[C@@H](c3ccc4c(c3)OCO4)[C@H](O)C2)[nH]n1 | 3.29
Cc1ccc(CNCCS(=O)(=O)N2CCOCC2)cc1C | 1.41
CC(C)CNC(=O)CNc1c(NCc2ccccn2)c(=O)c1=O | -9.06
CCC(CC)CN1CCC2(CCC(=O)N2OCc2ccccc2F)CC1 | 6.69
Cc1ccnc(NC(=O)c2ccc(-n3ncc(C#N)c3N)cc2)c1 | 1.22
CS(=O)(=O)N1CC[C@H](c2nc3ccc(C(F)(F)F)cc3[nH]2)C1 | 0.0915
CC/N=c1\nc(NCC)nc2n1C(O)(Nc1cccc(C)c1C)CS2 (stereo not given) | 11.5
CC(NC(N)=O)C(=O)Nc1ccc(OCc2cccc(F)c2)c(F)c1 (stereo not given) | -12.3
Cc1nc(CN2CCC(N(C)Cc3noc(C(C)C)n3)C2)oc1C (stereo not given) | 4.63
COc1cccc(-c2noc(C3CCN(Cc4cn(C)nc4C)C3)n2)c1 (stereo not given) | 11.4
c1cncc(COCc2nnc3n2CCN(Cc2cccs2)C3)c1 | 0.399
O=S(=O)(c1ccccc1)N1CCC2(CCCN2Cc2ccccc2Cl)C1 (stereo not given) | -74.5
CCc1noc(CN2CCCC2C(=O)OCc2ccccc2)n1 (stereo not given) | -1.57
c1csc(-c2noc(CCCN3CCCC3Cn3cncn3)n2)c1 (stereo not given) | -24.2
O=C(CCSC1CCc2ccccc2NC1=O)NCCCO (stereo not given) | -5.65
COc1cccc(CNc2c(C)nn(C(C)C)c2C)c1 | -46.9
COc1cccc(C(O)CN2CCN(C(=O)CCC(C)C)CC2)c1 (stereo not given) | -46.9
Cc1ccsc1-c1nccn1CCN1CCCCC1CO (stereo not given) | -8.11
COCCC1(CNC(=O)Nc2ccc(-n3nccn3)cc2)CCC1 | -2.99
